Screens from PubChem BioAssay.
TCR-CD3 inh: blocks the human TCR-CD3 interaction; TAMRA-labeled TCR probe fluorescence, biochemical; inhibition, % at 9.4 µM; 0.37% of 360,000 active;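 note: recombinant mutant TCR 2C K166C tagged with TAMRA read by polarization; 0% = receptor in buffer alone and 100% = receptor with positive control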
DDE Tn7 FP inh: inhibitors of Tn7 peptide binding to human fibrin DD(E). P02675. FP displacement of FITC-Tn7 peptide from fibrin DD(E); 0% = median of compound wells per plate. inhibition, % at 8.3 µM. 0.13% of 370,000 active;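 active = inhibition above the mean of compounds falling within the control limits plus 3 SD of them, cut at about 14% in these data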;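 note: 0% = plate median of compound wells and 100% = 10 µM Aha-Tn7 peptide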
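Assay system: human fibrin DD(E) protein / Input: 2 µM fibrin DD(E) / Benchmarks: high control of 10 µM Aha-Tn7 peptide / Measured by: fluorescence polarization of the labelled Tn7 tracer / Medium: Tris buffer with calcium and detergent, pH 7.8 / Timing: 10 min compound pre-incubation, 3 h probe incubation at room temperature / Repeats: one replicate per compound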
SIAE primary: inhibitors of human sialic acid acetylesterase SIAE | Q9HAT2 | SIAE FP-Rh probe binding, fluorescence polarization | inhibition, % at 9.66 µM | 0.69% of 370,000 active;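 active = inhibition above a cutoff: mean of compounds within the control limits plus 3 SD of those, cut at about 17% in these data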;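 note: 0% = plate median of compound wells and 100% = probe without SIAE protein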
mABHD4 FP: inhibits mouse alpha/beta hydrolase domain 4; Q8VD66; purified mABHD4, FP-Rh probe fluorescence polarization; inhibition, % at 8.92 µM; 0.54% of 370,000 active; AID 720543;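 active = inhibition exceeding the mean over every tested compound plus 3 SD, cut at about 30% in these data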;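 note: 0% = plate median of compound wells and 100% = S159A mutant with DMSO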
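system = mouse ABHD4 enzyme, wild type | medium = HEPES pH 7.0, NaCl, Pluronic buffer | also added = FP-Rh probe | incubation = Enzyme–compound pre-incubation 45 min, then probe 60 min, both 25 °C | technique = fluorescence polarization, excitation 525 nm, emission 598 nm, BODIPY TMR filters | controls = S159A mutant high control, sample median low control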
HTRA1 inh: inhibitors of human serine peptidase HTRA1; inhibition, % at 5.96 µM; 0.5% of 340,000 active; recombinant HTRA1, FP-rhodamine activity-based probe, fluorescence polarization; in the data active = inhibition above about 36%;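 note: 0% = enzyme with DMSO and 100% = wells lacking enzyme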
Target sequence (Q92743 whole entry, looked up): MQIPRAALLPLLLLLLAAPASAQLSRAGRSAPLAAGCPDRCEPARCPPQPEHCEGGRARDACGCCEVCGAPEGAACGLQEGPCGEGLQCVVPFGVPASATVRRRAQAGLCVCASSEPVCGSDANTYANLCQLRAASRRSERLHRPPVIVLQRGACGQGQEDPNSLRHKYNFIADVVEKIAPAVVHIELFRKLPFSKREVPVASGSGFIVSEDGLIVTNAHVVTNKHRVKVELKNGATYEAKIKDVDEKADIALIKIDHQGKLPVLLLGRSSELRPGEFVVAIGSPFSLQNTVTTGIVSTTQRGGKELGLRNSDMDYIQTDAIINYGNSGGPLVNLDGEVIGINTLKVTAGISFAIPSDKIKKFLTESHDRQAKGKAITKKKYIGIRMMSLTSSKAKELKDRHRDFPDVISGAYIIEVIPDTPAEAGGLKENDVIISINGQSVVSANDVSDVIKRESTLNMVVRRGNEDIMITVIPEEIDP
DDE Tn6 FP inh: disrupts Tn6 cyclic peptide binding to fibrin D-Dimer-E complex; Fibrin DD(E) TRITC-Tn6 fluorescence polarization displacement; inhibition, % at 8.3 µM; 0.21% of 370,000 active;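 active = inhibition above a per-campaign cutoff: mean of compounds within control limits plus 3 SD, cut at about 15% in these data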;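 note: 0% = median of all compound wells on the plate and 100% = blocking peptide control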
BSA probe FL: counter-screen for TCR-CD3 interaction inhibitors: BSA probe | shares compounds with TCR-CD3 inh | TAMRA-labeled BSA probe fluorescence counterscreen | inhibition, % at 9.4 µM | 10% of 1,200 active | AID 652035; in the data active = inhibition above about 23%;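 note: 0% = buffer low control and 100% = reference high control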
TCR-CD3 inh conf: confirmation of human TCR-CD3 interaction inhibitors; shares compounds with TCR-CD3 inh; TAMRA-labeled TCR probe fluorescence binding assay; inhibition, % at 9.4 µM; 48% of 1,200 active; AID 652036
Starred values were filed as active, the others as inactive; nt = not tested or not shown. Shown are actives, neighbours in structure and some others; about 1.8% of the full set was active somewhere. Cut-off read from the data, not from the text of the source, unless noted: active = inhibition above about 19%; inactive = the rest.

SMILES | TCR-CD3 inh | DDE Tn7 FP inh | SIAE primary | mABHD4 FP | HTRA1 inh | DDE Tn6 FP inh | BSA probe FL | TCR-CD3 inh conf
O=C(NNC(=S)NC(=O)c1cccc([N+](=O)[O-])c1)c1ccc(Br)cc1 | 20* | -5 | 2 | 2 | 5 | -6 | -7 | 17
COC(=O)c1sccc1NC(=O)Nc1ccc(Cl)c(Cl)c1 | 34* | 5 | -23 | -23 | -14 | -1 | 3 | 7
Cc1ccc(-c2nc3ncccn3c2N)cc1 | -5 | -5 | 4 | 6 | nt | -5 | nt | nt
COc1c(/C=C2\SC(=Nc3ccccc3Cl)NC2=O)cccc1[N+](=O)[O-] | -8 | 10 | -8 | -21 | -60 | -8 | nt | nt
CN(C)CCCNC(=O)C[C@H]1C[C@H](C(=O)N2CCCCC2)[C@@]2(C)c3[nH]c4ccc(Cl)cc4c3CCN2C1=O | -4 | 3 | -2 | 1 | 0 | 6 | nt | nt
O=C(Cn1cncn1)c1ccccc1Br | 5 | 7 | -1 | 6 | 4 | 5 | nt | nt
CC(C)(C)OC(=O)N1Cc2ccccc2C[C@H]1C(=O)N1CCC[C@H]1C(=O)O | -2 | 0 | 0 | -4 | 6 | -2 | nt | nt
CCOC(=O)NCc1ccc2c(c1)cc(C)n2C | -3 | -4 | 1 | 7 | 3 | 10 | nt | nt
CS(=O)(=O)Nc1ccc(-c2n[nH]c(=S)n2-c2ccccc2)cc1 | 37* | -4 | -5 | 6 | -5 | 9 | 3 | 0
Cc1ccc(S(=O)(=O)N2CCC(=O)N([C@H](CO)Cc3ccccc3)CC2)cc1 | 1 | 4 | 7 | -2 | nt | 1 | nt | nt
Cc1cccc(NC(=O)CSc2nnc(-c3ccccc3)n2N)c1 | 24* | -12 | 1 | 6 | -5 | -1 | 2 | 0
Cc1ccc(S(=O)(=O)N2[C@H](C(C)C)[C@H]3[C@H]4C(=O)N(c5ccccc5)C(=O)[C@H]4CC(=O)[C@H]3[C@@H]2c2ccccc2)cc1 | 4 | 2 | 1 | -9 | nt | 3 | nt | nt
O=c1cc(-c2ccc(O)cc2)oc2cc(O)c(C3OC(CO)C(O)C(O)C3O)c(O)c12 (stereo not drawn) | 28* | 1 | 8 | 3 | 4 | 0 | -5 | 20*
COc1ccc(NC(=O)n2ncc3c(C)cccc32)cc1 | -6 | 1 | -1 | 5 | -13 | -3 | nt | nt
COc1cc([N+](=O)[O-])cc(/C=N/NC(=O)c2cc(C)nc3ccccc23)c1O | 24* | -3 | -4 | 19 | 6 | -8 | -6 | 23*
CC(C)CNC(=O)C(=O)Nc1cc2c3c(c1)C(C)C(=O)N3CCC2 (stereo not drawn) | 7 | 3 | 12 | 4 | 1 | -1 | nt | nt
CC(=O)c1nc(N2C(=O)CC(Cc3ccc(C)cc3)C2=O)sc1C (stereo not drawn) | 56* | 4 | -3 | -3 | -3 | -7 | -2 | 4
O=C(Nc1ccc2ccccc2c1)c1cn(-c2ccccc2)nc1-c1cccs1 | 89* | 8 | -108 | -87 | -93 | -4 | 18 | 38*
O=C(N/N=C/c1cc([N+](=O)[O-])ccc1O)c1cccc2cc[nH]c12 | 20* | -1 | 5 | 8 | 22 | -6 | -8 | 19
O=C(CSc1nnc(-c2ccccc2)n1Cc1ccco1)Nc1ccc(OCc2ccccc2)cc1 | nt | -7 | -17 | -22 | nt | -9 | nt | nt
O=C(CN1C(=O)NC2(CCOc3ccccc32)C1=O)c1ccc(F)cc1 (stereo not drawn) | 19* | 9 | 0 | -1 | -4 | 8 | 0 | 2
Cc1ccc2c(CC(=O)NNC(=O)c3ccccc3O)coc2c1 | 20* | -4 | 5 | 13 | 28 | 3 | -11 | 21*
CCN(CC)c1ccc(NC(=O)COc2ccccc2C#N)cc1S(=O)(=O)Nc1ccccc1OC | 21* | -8 | -26 | -44 | -42 | -6 | 2 | 9
COc1cc(O)c(/C=N/NC(=O)c2ccncc2)c(OC)c1[N+](=O)[O-] | 19* | 6 | 2 | 14 | 10 | -4 | 0 | 31*
O=C1COc2ccc(C(=O)COC(=O)/C=C/c3ccc(Br)o3)cc2N1 | 22* | -4 | 1 | -1 | 0 | 3 | -2 | 21*
COc1ccc(S(=O)(=O)Nc2cc(Sc3ncn[nH]3)c(O)c3ccccc23)cc1 | 10 | 0 | 8 | 28 | nt | -11 | nt | nt
